Data on seven molecules can be found in ChEMBL document CHEMBL6074702, “Discovery of 4-(5-Membered)Heteroarylether-6-methylpicolinamide Negative Allosteric Modulators of Metabotropic Glutamate Receptor Subtype 5” (ACS Med Chem Lett, 2024).

SMILES strings stand for the structures. The source made the active and inactive calls. The calls are words filed in the database; no cut-off is given here.

A short description of data set [1]: Ratio of unbound drug concentration in Sprague-Dawley rat brain to plasma at 0.2 mg/kg, iv measured after 0.25 hrs by LC-MS/MS analysis. The class given is ADME, organism-based. Put shortly:
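Male Sprague Dawley rats (n = 1) received a single IV dose through a jugular catheter, formulated in 10% ethanol/40% PEG400/50% DMSO at 0.5 mL/kg. Terminal plasma (K2EDTA) and whole brain were taken at 15 min. Brain was homogenized in isopropanol:water 7:3. Samples were acetonitrile-precipitated with carbamazepine as internal standard and quantified by LC-MS/MS against a plasma standard curve, with dilution correction.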

A short description of data set [2]: Unbound fraction in rat plasma at 5 uM incubated for 6 hrs by equilibrium dialysis based LC-MS/MS analysis. The class given is ADME, cell-free. Put shortly: (§1)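 Equilibrium dialysis of plasma spiked at 5 μM final against DPBS, in triplicate, 6 h at 37 °C. Samples were matrix-matched, acetonitrile-extracted with carbamazepine as internal standard, and analyzed by LC-MS/MS. fu = buffer-side/plasma-side analyte:IS peak area ratio, mean of 3 replicates.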
A general note: In equilibrium dialysis only unbound substance equilibrates across the membrane.

Data set [3] can be described thus: Unbound fraction in rat brain at 1 uM incubated for 6 hrs by equilibrium dialysis based LC-MS/MS analysis. The class given is ADME, tissue-based. Put shortly: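 Naïve rat brain was homogenized in DPBS (1:3 w/w) and dialyzed against DPBS at 1 μM final, in triplicate, 6 h at 37 °C. Quantification was by LC-MS/MS. Diluted fu2 = buffer/homogenate peak area ratio, corrected to undiluted fu using the 1/4 dilution equation; mean of 3 replicates.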

Data set [4] has as its target Metabotropic glutamate receptor 3 (Homo sapiens) (UniProt Q14832). Briefly: Negative allosteric modulation of human mGlu3 receptor expressed in HEK293 cells harboring GIRK assessed as maximal inhibition response by thallium flux assay relative to glutamate. The class given is cell-based. The conditions noted are these: filed as negative allosteric modulator.
Data set [5] has as its target Metabotropic glutamate receptor 7 (Homo sapiens) (UniProt Q14831). Briefly: Negative allosteric modulation of human mGlu7 receptor expressed in HEK293-A co-expressing Galpha15 assessed as inhibition of DL-AP4 induced-calcium mobilization preincubated for 140 sec followed by DL-AP4 addition at EC20 concentration for 125 sec and measured after 90 sec addition of glutamate at EC80 concentration by Fluo-4 AM dye based fluorescence assay. The class given is functional, cell-based. Particulars: time 355.0 sec. The gist of the method: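 HEK293 cells stably co-expressing human mGlu7 and mouse Gα15 were plated at 15,000/well in dialyzed-FBS medium and grown overnight at 37 °C. They were loaded with Fluo-4-AM (final 1.15 μM) for 50 min at RT, then read at RT in a triple-add assay with DL-AP4 as agonist. Compounds were run as 10-point 1:3 curves; ex 480/em 530 nm. Data were normalized to maximal agonist response and fitted to a four-parameter logistic equation.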
In general terms: A change in cytosolic calcium serves as a functional read-out for many receptors and channels.

Data set [6] addresses Metabotropic glutamate receptor 1 (Homo sapiens) (UniProt Q13255). Briefly: Negative allosteric modulation of tetracycline-inducible human mGlu1 receptor expressed in human T-REx-293 cells by calcium mobilization assay. The class given is functional, cell-based.
Data set [7] addresses Metabotropic glutamate receptor 2 (Homo sapiens) (UniProt Q14416). The experiment in a line: Negative allosteric modulation of human mGlu2 receptor expressed in HEK293 cells harboring GIRK by thallium flux assay. The class given is cell-based.
Data set [8] is described as follows: Drug metabolism in cryopreserved dog Hepatocyte assessed as amide hydrolysis mediated metabolite formation at 10 uM measured after 4 hrs. The class given is ADME, cell-based, Canis lupus familiaris. The conditions noted are these: hepatocytes. Put shortly:
(§2)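 Rat, dog, monkey and human hepatocytes were incubated with 10 μM compound and sampled at 0 and 4 h. Metabolites were tentatively identified by accurate-mass LC-MS (observed m/z). Retention times were taken from MS extracted ion chromatograms.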

Data set [9] can be described thus: Drug metabolism in cryopreserved rat Hepatocyte assessed as amide hydrolysis mediated metabolite formation at 10 uM measured after 4 hrs. The class given is ADME, cell-based. Particulars: hepatocytes. The gist of the method: as §2
Data set [10] is described as follows: Drug metabolism in cryopreserved human Hepatocyte assessed as amide hydrolysis mediated metabolite formation at 10 uM measured after 4 hrs. The class given is ADME, cell-based. The conditions noted are these: hepatocytes. Put shortly: as §2
Data set [11] addresses Metabotropic glutamate receptor 8 (Homo sapiens) (UniProt O00222). The experiment in a line: Negative allosteric modulation of human mGlu8 expressed in HEK293-A assessed as inhibition of glutamate induced-calcium mobilization preincubated for 140 sec followed by glutamate addition at EC20 concentration for 125 sec and measured after 90 sec addition of glutamate at EC80 concentration by Fluo-4 AM dye based fluorescence assay. The class given is functional, cell-based. Particulars: time 355.0 sec. The gist of the method:
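HEK293 cells stably co-expressing human mGlu8 and mouse Gα15 were plated at 15,000/well and grown overnight. Fluo-4-AM (final 1.15 μM) was loaded for 50 min at 37 °C, […]. The FDSS run was at RT: compound, then glutamate EC20, then EC80 additions. Compounds were run as 10-point 1:3 curves; ex 480/em 530 nm. Data were normalized to glutamate ECmax and fitted to a four-parameter logistic equation.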

The nature of data set [12]: Drug metabolism in cryopreserved cynomolgus monkey Hepatocyte assessed as amide hydrolysis mediated metabolite formation at 10 uM measured after 4 hrs. The class given is ADME, cell-based, Macaca fascicularis. Particulars: hepatocytes. Put shortly:
as §2

For data set [13], the target named is Metabotropic glutamate receptor 4 (Homo sapiens) (UniProt Q14833). The experiment in a line: Negative allosteric modulation of human mGlu4 receptor expressed in CHO cells co-expressing Gqi5 assessed as inhibition of glutamate induced calcium mobilization preincubated for 142 sec followed by glutamate addition at EC20 concentration for 120 sec and measured after 40 sec addition of glutamate at EC80 concentration by Fluo-4 AM dye based fluorescence assay relative to glutamate. The class given is functional, cell-based. The conditions noted are these: time 302.0 sec.

Data set [14] in a line: Unbound fraction in human plasma at 5 uM incubated for 6 hrs by equilibrium dialysis based LC-MS/MS analysis. The class given is ADME, cell-free. Put shortly:
as §1

Chain of Metabotropic glutamate receptor 4 (Homo sapiens) (Q14833 whole entry): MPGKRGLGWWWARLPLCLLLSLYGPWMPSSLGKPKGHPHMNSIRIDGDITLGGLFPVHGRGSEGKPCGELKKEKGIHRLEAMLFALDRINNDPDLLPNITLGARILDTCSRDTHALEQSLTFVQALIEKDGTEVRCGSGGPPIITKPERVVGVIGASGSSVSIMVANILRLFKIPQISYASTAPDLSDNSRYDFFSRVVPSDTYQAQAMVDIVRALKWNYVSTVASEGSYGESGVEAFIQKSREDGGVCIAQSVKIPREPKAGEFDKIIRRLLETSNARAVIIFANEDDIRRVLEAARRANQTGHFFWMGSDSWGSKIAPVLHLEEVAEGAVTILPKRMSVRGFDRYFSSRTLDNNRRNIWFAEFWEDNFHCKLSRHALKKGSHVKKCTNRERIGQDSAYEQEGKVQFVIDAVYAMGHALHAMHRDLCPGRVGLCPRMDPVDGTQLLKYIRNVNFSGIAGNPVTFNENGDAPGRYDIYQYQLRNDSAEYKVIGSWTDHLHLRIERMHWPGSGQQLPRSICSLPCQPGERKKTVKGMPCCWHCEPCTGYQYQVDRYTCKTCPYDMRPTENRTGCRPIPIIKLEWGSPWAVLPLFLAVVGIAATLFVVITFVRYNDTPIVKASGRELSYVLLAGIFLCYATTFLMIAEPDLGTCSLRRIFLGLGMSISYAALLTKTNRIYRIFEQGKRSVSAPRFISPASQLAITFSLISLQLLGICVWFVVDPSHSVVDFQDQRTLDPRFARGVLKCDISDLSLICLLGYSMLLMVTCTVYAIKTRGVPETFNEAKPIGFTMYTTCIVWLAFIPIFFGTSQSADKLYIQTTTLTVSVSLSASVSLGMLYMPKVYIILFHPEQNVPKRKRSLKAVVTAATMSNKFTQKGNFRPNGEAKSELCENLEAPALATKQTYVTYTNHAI
Chain of Metabotropic glutamate receptor 2 (Homo sapiens) (Q14416 19-872 limits assumed): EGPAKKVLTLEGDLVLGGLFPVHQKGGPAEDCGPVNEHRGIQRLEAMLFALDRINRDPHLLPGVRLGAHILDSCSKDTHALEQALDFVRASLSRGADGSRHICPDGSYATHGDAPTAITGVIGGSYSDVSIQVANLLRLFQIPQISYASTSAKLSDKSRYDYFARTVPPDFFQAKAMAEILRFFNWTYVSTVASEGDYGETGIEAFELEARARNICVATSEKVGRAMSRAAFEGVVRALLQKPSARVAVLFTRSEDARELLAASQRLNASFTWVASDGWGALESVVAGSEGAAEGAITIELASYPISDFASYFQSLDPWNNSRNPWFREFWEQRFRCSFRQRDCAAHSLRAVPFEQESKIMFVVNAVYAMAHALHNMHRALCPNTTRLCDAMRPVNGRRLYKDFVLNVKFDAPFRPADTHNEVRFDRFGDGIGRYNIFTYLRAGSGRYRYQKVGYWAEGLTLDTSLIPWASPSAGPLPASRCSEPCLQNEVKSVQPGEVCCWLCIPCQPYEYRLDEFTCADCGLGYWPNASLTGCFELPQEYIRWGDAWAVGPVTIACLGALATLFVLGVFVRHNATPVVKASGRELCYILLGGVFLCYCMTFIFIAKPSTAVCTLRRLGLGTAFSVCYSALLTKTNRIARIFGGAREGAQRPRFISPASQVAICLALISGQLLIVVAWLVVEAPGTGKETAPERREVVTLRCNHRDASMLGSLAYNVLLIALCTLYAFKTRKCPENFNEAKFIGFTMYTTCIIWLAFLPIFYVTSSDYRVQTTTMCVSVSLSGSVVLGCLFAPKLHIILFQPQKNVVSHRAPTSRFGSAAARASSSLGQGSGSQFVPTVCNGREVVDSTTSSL
Chain of Metabotropic glutamate receptor 3 (Homo sapiens) (Q14832 23-879 limits assumed): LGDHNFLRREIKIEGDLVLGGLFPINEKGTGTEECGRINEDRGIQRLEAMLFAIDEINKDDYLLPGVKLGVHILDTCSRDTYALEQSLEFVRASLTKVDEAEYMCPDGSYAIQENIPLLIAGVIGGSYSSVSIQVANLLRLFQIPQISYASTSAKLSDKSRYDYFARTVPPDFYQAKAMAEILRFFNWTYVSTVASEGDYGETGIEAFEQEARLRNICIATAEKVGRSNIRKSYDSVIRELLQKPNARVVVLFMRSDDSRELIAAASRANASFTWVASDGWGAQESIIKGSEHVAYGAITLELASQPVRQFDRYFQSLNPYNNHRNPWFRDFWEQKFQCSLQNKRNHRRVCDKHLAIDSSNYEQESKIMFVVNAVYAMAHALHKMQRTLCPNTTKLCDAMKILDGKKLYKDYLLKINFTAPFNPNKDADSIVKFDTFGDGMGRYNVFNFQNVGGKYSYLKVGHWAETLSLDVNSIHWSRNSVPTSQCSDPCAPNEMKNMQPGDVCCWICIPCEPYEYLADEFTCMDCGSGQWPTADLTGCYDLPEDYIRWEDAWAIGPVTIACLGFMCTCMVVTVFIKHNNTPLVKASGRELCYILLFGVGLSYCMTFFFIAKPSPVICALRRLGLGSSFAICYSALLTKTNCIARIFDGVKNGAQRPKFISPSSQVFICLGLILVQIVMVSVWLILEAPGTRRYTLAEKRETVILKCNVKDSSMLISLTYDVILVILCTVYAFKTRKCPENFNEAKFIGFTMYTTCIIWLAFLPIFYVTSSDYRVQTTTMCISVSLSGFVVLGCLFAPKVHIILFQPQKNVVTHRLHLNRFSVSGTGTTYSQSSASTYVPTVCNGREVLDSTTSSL
Chain of Metabotropic glutamate receptor 7 (Homo sapiens) (Q14831 whole entry): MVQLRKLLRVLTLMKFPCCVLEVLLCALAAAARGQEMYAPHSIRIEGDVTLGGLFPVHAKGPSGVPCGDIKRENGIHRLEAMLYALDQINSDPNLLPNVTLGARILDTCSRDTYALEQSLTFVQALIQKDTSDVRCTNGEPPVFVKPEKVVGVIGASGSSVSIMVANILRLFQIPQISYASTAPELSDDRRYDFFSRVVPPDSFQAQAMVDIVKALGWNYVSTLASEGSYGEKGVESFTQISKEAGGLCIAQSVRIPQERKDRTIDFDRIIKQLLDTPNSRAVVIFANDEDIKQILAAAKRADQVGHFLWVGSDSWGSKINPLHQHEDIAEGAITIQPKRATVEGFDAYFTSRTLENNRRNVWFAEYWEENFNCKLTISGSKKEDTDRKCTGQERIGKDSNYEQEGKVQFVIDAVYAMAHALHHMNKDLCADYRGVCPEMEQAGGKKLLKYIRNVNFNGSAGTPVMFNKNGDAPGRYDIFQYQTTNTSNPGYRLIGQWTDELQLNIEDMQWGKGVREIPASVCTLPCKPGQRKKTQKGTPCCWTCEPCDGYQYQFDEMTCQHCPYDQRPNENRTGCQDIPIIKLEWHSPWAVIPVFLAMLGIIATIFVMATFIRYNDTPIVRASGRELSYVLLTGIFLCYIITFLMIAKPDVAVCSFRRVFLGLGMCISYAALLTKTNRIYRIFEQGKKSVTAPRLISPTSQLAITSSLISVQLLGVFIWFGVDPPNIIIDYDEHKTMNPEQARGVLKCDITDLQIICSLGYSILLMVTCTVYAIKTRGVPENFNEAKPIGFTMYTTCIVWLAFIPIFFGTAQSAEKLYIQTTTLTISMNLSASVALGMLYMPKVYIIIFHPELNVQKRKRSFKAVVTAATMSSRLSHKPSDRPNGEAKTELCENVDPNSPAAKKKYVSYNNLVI
Chain of Metabotropic glutamate receptor 8 (Homo sapiens) (O00222 whole entry): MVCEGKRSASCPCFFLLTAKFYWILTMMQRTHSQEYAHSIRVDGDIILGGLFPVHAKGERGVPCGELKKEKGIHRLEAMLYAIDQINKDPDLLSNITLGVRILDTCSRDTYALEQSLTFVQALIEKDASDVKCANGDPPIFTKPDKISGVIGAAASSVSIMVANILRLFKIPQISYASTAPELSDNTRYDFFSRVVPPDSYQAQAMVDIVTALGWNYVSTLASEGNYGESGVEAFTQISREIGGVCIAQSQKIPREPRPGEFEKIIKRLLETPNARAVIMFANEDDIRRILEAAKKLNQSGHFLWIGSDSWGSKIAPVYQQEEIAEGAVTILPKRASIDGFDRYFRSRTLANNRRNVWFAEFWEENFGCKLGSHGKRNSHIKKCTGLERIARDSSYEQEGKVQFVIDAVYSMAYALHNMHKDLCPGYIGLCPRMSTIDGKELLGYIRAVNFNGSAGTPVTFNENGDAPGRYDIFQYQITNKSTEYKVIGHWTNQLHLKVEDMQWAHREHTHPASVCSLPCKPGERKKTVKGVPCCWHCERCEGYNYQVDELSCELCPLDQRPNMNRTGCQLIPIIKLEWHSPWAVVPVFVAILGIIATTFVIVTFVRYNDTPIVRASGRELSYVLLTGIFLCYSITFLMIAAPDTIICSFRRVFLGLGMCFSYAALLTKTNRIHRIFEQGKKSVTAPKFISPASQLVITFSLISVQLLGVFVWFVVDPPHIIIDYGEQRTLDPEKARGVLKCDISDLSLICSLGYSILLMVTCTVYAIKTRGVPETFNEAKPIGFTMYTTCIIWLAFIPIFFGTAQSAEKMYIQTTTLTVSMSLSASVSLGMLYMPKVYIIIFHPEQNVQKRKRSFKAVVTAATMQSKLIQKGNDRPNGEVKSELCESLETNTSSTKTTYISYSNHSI

As to `Cc1cccc(NC(=O)c2cc(Oc3cc(C)nn3C)cc(C)n2)n1`, in [1], the “K(p,uu,brain)” value was “Not_determined(Unstable)”. In addition, the Fu result in [2] is “Not_determined(Unstable)”.

Regarding `Cc1cccc(NC(=O)c2cc(Oc3cnn(C)c3C(F)(F)F)cc(C)n2)n1`, the “K(p,uu,brain)” value in data set [1] was “Not_determined(Unstable)”. In data set [2], the Fu entry was “Not_determined(Unstable)”.

Consider `Cc1cc(Oc2cnn(C)c2C(F)(F)F)cc(C(=O)Nc2ccc(F)cn2)n1`, for which the “K(p,uu,brain)” value in [1] is “Not_determined(Unstable)”. In addition, the Fu result in [2] is listed as “Not_determined(Unstable)”; in [3], 0.002.

On to `Cc1cccc(NC(=O)c2cc(Oc3ccnn3C)cc(C)n2)n1`, for which the “K(p,uu,brain)” value in [1] is given as “Not_determined(Unstable)”. Also, the Fu result in [2] is listed as “Not_determined(Unstable)”.

In turn, `Cc1cc(Oc2ccnn2C)cc(C(=O)Nc2nc(C)cs2)n1` yielded a Fu in data set [2] of 0.219.

For `Cc1cc(Oc2cnn(C)c2)cc(C(=O)Nc2ccc(F)cn2)n1`, the Imax in data set [4] is 58%. For the same molecule, the outcome in data set [5], in data set [6], in data set [7], in data set [11] and in data set [13] was inactive. Besides, the Drug metabolism result in data set [8], in data set [9], in data set [10] and in [12] was “metabolite_detected” each time.

Turning to `Cc1cc(Oc2cnn(C)c2C(F)(F)F)cc(C(=O)Nc2nc(C)cs2)n1`, the “K(p,uu,brain)” value in data set [1] is reported as “Not_determined(Unstable)”. Also, the Fu in data set [14] is recorded as 0.004; in data set [2] it was “Not_determined(Unstable)”; in data set [3] it was 0.003.
